Laboratory results from ChEMBL document CHEMBL4811229, “Leveraging Peptaibol Biosynthetic Promiscuity for Next-Generation Antiplasmodial Therapeutics” (J Nat Prod, 2021).
In brackets after ≈: the same amount, converted by molar mass. Where a SMILES comes first, the peptide text is derived from it. [ ]: non-standard residue; d: D form. The star is where a group is joined. X1 = CC(C)C[C@@H](C[N+]1=C2CCCN2CCC1)N*; Pip = O=C(O)[C@@H]1CCCCN1; Iva = CC[C@](C)(N)C(=O)O; Aib = CC(C)(N)C(=O)O; βAla = NCCC(=O)O

How the values were obtained:
Plasmodium falciparum [1] = experiment: Antiplasmodial activity against chloroquine-resistant Plasmodium falciparum K1 infected in human erythrocytes assessed as parasite growth inhibition; format: functional, organism-based; conditions: K1, Erythrocyte
Plasmodium falciparum [2] = experiment: Antiplasmodial activity against chloroquine-resistant Plasmodium falciparum FCR3 infected in human erythrocytes assessed as parasite growth inhibition; format: functional, organism-based; conditions: FCR-3/Gambia, Erythrocyte
HepG2 = experiment: Cytotoxicity against human HepG2 cells assessed as decrease in cell viability measured after 48 hrs by MTS assay; format: cell-based; conditions: HepG2, 48 h
Method in brief: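 After 48 h at 37 °C and 5% CO2, MTS was added for 4 h and absorbance read at 490 nm. Values were normalized to Triton X-100-lysed wells (0% growth) and untreated wells. EC50 is the mean of triplicate experiments.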

[3] = Selectivity index, ratio of EC50 for human HepG2 cells to EC50 for antiplasmodial activity against multidrug-resistant Plasmodium falciparum Dd2 infected in human A-positive erythrocytes; format: toxicity, cell-based; conditions: read-out: Ratio EC50
Plasmodium falciparum [4] = experiment: Antiplasmodial activity against multidrug-resistant Plasmodium falciparum Dd2 infected in human A-positive erythrocytes assessed as reduction in parasitemia incubated for 72 hrs by fluorescence-based SYBR-Green-1 assay; format: functional, organism-based; conditions: Dd2, Erythrocyte
Plasmodium falciparum [5] = experiment: Antiplasmodial activity against Plasmodium falciparum assessed as parasite growth inhibition; format: functional

Row | SMILES | EC50 (Plasmodium falciparum [1]) | EC50 (Plasmodium falciparum [2]) | EC50 (HepG2) | selectivity ratio [3] | EC50 (Plasmodium falciparum [4]) | MIC (Plasmodium falciparum [5])
1 | CCCCCCC/C=C\CCCCCCCC(=O)N[C@H](C(=O)N1C[C@H](C)C[C@H]1C(=O)N[C@H](C(=O)N[C@@H](CC(N)=O)C(=O)N[C@@H](C)[C@H]1N[C@@H](CO)[C@H](O)[C@@H](CCCCCCCCCCCCC)O1)C(C)C)[C@@H](C)O | 150 nM | 150 nM |  |  |  | 
2 | CCCCCCC/C=C\CCCCCCCC(=O)N[C@H](C(=O)N1C[C@H](C)C[C@H]1C(=O)N[C@H](C(=O)N[C@@H](CC(N)=O)C(N)=O)C(C)C)[C@@H](C)O (HELM PEPTIDE1{[CCCCCCC/C=C\CCCCCCCC(=O)[*:2]].T.[C[C@@H]1C[C@@H](C(=O)[*:2])N([*:1])C1].V.N.[am]}$$$$V2.0) | 150 nM | 150 nM |  |  |  | 
3 | CC(=O)NC(C)(C)C(=O)N[C@@H](C)C(=O)N[C@@H](C)C(=O)N[C@@H](C)C(=O)NC(C)(C)C(=O)NC(C)(C)C(=O)N[C@@H](CCC(N)=O)C(=O)NC(C)(C)C(=O)N[C@H](C(=O)NC(C)(C)C(=O)NCC(=O)N[C@@H](CC(C)C)C(=O)NC(C)(C)C(=O)N1CCC[C@H]1C(=O)N[C@H](C(=O)NC(C)(C)C(=O)NC(C)(C)C(=O)N[C@@H](CCC(N)=O)C(=O)N[C@@H](CCC(N)=O)C(=O)N[C@H](CO)Cc1ccccc1)C(C)C)C(C)C (HELM PEPTIDE1{[ac].[Aib].A.A.A.[Aib].[Aib].Q.[Aib].V.[Aib].G.L.[Aib].P.V.[Aib].[Aib].Q.Q.[OC[C@H](Cc1ccccc1)N[*:1]]}$$$$V2.0) |  |  | 9.28 µM | 17 | 560 nM | 
4 | CC[C@H](C)[C@H](NC(=O)[C@H](CC(C)C)NC(=O)[C@H](CC(N)=O)NC(=O)C(C)(C)NC(C)=O)C(=O)NC(C)(C)C(=O)N1CCC[C@H]1C(=O)N[C@](C)(CC)C(=O)N[C@@H](CC(C)C)C(=O)NC(C)(C)C(=O)N1CCC[C@H]1C(=O)N[C@H](CO)CC(C)C (HELM PEPTIDE1{[ac].[Aib].N.L.I.[Aib].P.[CC[C@@](C)(N[*:1])C(=O)[*:2]].L.[Aib].P.[CC(C)C[C@@H](CO)N[*:1]]}$$$$V2.0) |  |  | > 25 µM | > 35 | 720 nM | 
5 | CC[C@H](C)[C@H](NC(=O)[C@H](C)NC(=O)[C@@H]1CCCN1C(=O)C(C)(C)NC(=O)[C@H](CC(C)C)NC(=O)[C@H](CC(N)=O)NC(=O)C(C)(C)NC(C)=O)C(=O)NC(C)(C)C(=O)N1CCC[C@H]1C(=O)NC(C)(C)C(=O)N[C@@H](CC(C)C)C(=O)NC(C)(C)C(=O)N1CCC[C@H]1C(=O)N[C@H](CO)CC(C)C (HELM PEPTIDE1{[ac].[Aib].N.L.[Aib].P.A.I.[Aib].P.[Aib].L.[Aib].P.[CC(C)C[C@@H](CO)N[*:1]]}$$$$V2.0) |  |  | > 25 µM | > 60 | 420 nM | 
6 | CC[C@H](C)[C@H](NC(=O)[C@H](CO)NC(=O)[C@@H]1CCCN1C(=O)C(C)(C)NC(=O)[C@H](CC(C)C)NC(=O)[C@H](CC(N)=O)NC(=O)C(C)(C)NC(C)=O)C(=O)NC(C)(C)C(=O)N1CCC[C@H]1C(=O)NC(C)(C)C(=O)N[C@@H](CC(C)C)C(=O)NC(C)(C)C(=O)N1CCC[C@H]1C(=O)N[C@H](CO)CC(C)C (HELM PEPTIDE1{[ac].[Aib].N.L.[Aib].P.S.I.[Aib].P.[Aib].L.[Aib].P.[CC(C)C[C@@H](CO)N[*:1]]}$$$$V2.0) |  |  | > 25 µM | > 40 | 630 nM | 
7 | CC(=O)NC(C)(C)C(=O)N[C@@H](CC(N)=O)C(=O)N[C@@H](CC(C)C)C(=O)NC(C)(C)C(=O)N1CCC[C@H]1C(=O)N[C@@H](CO)C(=O)N[C@H](C(=O)NC(C)(C)C(=O)N1CCC[C@H]1C(=O)NC(C)(C)C(=O)N[C@@H](CC(C)C)C(=O)NC(C)(C)C(=O)N1CCC[C@H]1C(=O)N[C@H](CO)CC(C)C)C(C)C (HELM PEPTIDE1{[ac].[Aib].N.L.[Aib].P.S.V.[Aib].P.[Aib].L.[Aib].P.[CC(C)C[C@@H](CO)N[*:1]]}$$$$V2.0) |  |  | > 25 µM | > 35 | 710 nM | 
8 | CC[C@@](C)(NC(=O)[C@@H]1CCCN1C(=O)C(C)(C)NC(=O)[C@@H](NC(=O)[C@H](CO)NC(=O)[C@@H]1CCCN1C(=O)C(C)(C)NC(=O)[C@H](CC(C)C)NC(=O)[C@H](CC(N)=O)NC(=O)C(C)(C)NC(C)=O)C(C)C)C(=O)N[C@@H](CC(C)C)C(=O)NC(C)(C)C(=O)N1CCC[C@H]1C(=O)N[C@H](CO)CC(C)C (HELM PEPTIDE1{[ac].[Aib].N.L.[Aib].P.S.V.[Aib].P.[CC[C@@](C)(N[*:1])C(=O)[*:2]].L.[Aib].P.[CC(C)C[C@@H](CO)N[*:1]]}$$$$V2.0) |  |  | > 25 µM | > 45 | 560 nM | 
9 | CCC(=O)CCCCC[C@@H]1NC(=O)[C@H]2CCCCN2C(=O)[C@H]([C@@H](C)CC)NC(=O)[C@H](Cc2cn(OC)c3ccccc23)NC1=O [APICIDIN] |  |  |  |  |  | 0.19 µM (≈ 0.119 µg/mL)
10 | CC[C@](C)(NC(=O)[C@H](CC(C)C)NC(=O)[C@H](C)NC(=O)C(C)(C)NC(=O)[C@@H]1CCCCN1C(=O)C(C)(C)NC(=O)C(C)(C)NC(=O)CNC(=O)CCNC(=O)[C@H](CC(C)C)NC(=O)C(C)(C)NC(=O)[C@](C)(CC)NC(=O)[C@@H]1CCCCN1C(=O)C(C)(C)NC(=O)[C@@H]1CCCCN1C(C)=O)C(=O)N[C@@H](CC(C)C)C[N+]1=C2CCCN2CCC1 [EFRAPEPTIN G] (Ac-[Pip][Aib][Pip][Iva][Aib]L[βAla]G[Aib][Aib][Pip][Aib]AL[Iva]-X1) |  |  | > 25 µM | > 54 | 460 nM | 
